Results published in BindingDB's records for doi:10.1016/j.bmc.2010.05.001 (St. Jude Children'S Research Hospital, 2011).
pIC50: −log10 of the molar value.

Key:
[1] = target: T1, Zinc finger protein GLI1 (Homo sapiens, UniProt P08151); assay: Inhibition of human Gli1 expressed in mouse C3H10T1/2 cells assessed as inhibition of transcriptional activity after 24 hrs by luciferase reporter gene assay
T1 sequence (P08151 whole entry): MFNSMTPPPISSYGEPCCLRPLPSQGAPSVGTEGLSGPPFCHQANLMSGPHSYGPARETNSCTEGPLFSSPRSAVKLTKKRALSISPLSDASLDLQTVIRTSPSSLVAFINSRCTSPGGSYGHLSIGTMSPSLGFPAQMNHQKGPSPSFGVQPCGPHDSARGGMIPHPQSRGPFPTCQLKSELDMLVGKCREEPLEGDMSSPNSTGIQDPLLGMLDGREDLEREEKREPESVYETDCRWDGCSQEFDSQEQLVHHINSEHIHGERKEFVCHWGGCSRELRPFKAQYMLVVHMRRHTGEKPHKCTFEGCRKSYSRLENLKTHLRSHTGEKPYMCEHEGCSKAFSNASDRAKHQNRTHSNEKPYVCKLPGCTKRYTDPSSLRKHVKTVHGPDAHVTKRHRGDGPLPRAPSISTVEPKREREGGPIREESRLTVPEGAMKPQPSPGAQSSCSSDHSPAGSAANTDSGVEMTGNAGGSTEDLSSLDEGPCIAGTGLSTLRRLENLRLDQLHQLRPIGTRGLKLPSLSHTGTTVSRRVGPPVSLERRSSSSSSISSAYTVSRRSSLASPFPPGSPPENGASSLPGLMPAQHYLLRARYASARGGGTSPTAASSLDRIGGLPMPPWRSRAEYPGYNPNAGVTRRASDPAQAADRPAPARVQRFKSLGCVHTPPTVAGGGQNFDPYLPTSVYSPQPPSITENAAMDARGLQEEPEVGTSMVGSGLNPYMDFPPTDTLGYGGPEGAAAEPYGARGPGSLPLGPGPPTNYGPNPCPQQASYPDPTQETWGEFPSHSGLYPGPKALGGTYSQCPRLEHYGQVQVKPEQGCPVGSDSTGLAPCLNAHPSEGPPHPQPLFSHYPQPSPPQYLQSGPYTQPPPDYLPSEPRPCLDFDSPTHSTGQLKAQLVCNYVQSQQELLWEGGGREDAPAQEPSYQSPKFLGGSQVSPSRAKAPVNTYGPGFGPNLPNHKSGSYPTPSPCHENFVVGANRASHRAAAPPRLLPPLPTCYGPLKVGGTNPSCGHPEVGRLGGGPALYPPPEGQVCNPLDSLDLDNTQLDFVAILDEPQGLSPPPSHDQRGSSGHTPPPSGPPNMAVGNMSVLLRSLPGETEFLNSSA
Method in brief: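 C3H10T1/2 cells transiently transfected overnight with GliLuc-BS, pRL-TK Renilla control and human Gli1 (or mouse Gli2 for Gli2 lines), 250 ng/mL each for the Gli plasmids. Firefly/Renilla dual-luciferase ratio normalized to DMSO, triplicates. Dose–response IC50 from curve fitting.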

[2] = target: T1, Zinc finger protein GLI1; assay: Inhibition of human Gli1-mediated transcriptional activity in human Rh30 cells after 24 hrs by luciferase reporter gene assay
Method in brief: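 Rh30 cells without Gli1 transfection, transfected overnight with GliLuc-BS (500 ng/mL) and pRL-CMV (2.5 ng/mL), then replated in 96-well plates. Compound given in RPMI-1640/10% FBS for 24 h at 37 °C. Firefly luminescence divided by Renilla and normalized to DMSO-treated cells (0% inhibition), triplicates.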

CCCN(C(=O)C(C)c1cccc(C(=O)c2ccccc2)c1)c1ccc2[nH]ccc2c1 (configuration not stated) [2-(3-Benzoylphenyl)-N-(1H-indol-5-yl)-N-propylpropanamide]
pIC50 [1]: 5.80

CN(C)c1ccccc1CN1CCCN(Cc2ccccc2N(C)C)C1c1ccncc1 [2-((3-(2-(dimethylamino)benzyl)-2-(pyridin-4-yl)-tetrahydropyrimidin-1(2H)-yl)methyl)-N,N-dimethylbenzenamine]
pIC50 [2]: 4.40
